Assay results published in ChEMBL document CHEMBL1133351, “Synthesis and evaluation of vitamin D-based cationic lipids for gene delivery in vitro” (2000).

Columns and labels:
[1] = system: HeLa; assay: Transfection activity of compound was tested in human cervical adenocarcinoma (HeLa) cells (Level of luciferase gene expression is expressed as mean of relative light units (RLU) per well); type: functional
Procedure, shortened: (§1)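 Cationic lipid:DOPE (1:1 molar) films hydrated in PBS pH 7.4 (5 mM cationic lipid), bath-sonicated. pCMV-Luc (CMV-driven firefly luciferase) 1 µg in serum-free CHO-S-SFM mixed with 5 nmol lipid in HBSS, 5–10 min RT. Cells 5×10^4/well seeded 24 h prior; 5 h exposure, then FBS; medium replaced at 24 h; lysed 24 h later; luciferase luminescence (10 s), RLU/well, mean of triplicates.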

[2] = Transfection activity of compound was tested in lewis lung carcinoma (3LL) cells (Level of luciferase gene expression is expressed as mean of relative light units (RLU) per well); type: functional, cell-based; details: Mus musculus; procedure, shortened: as §1
[3] = system: HEK293; assay: Transfection activity of compound was tested in human embryonic kidney (293) cells (Level of luciferase gene expression is expressed as mean of relative light units (RLU) per well); type: functional; procedure, shortened: as §1
[4] = system: NIH3T3; assay: Transfection activity of compound was tested in murine embryonic fibroblast (NIH3T3) cells (Level of luciferase gene expression is expressed as mean of relative light units (RLU) per well); type: functional, Mus musculus; procedure, shortened: as §1

Structure (SMILES): C=C1CC[C@H](OC(=O)NCCN(CCN)CCN)C/C1=C/C=C1\CCC[C@]2(C)[C@@H]([C@H](C)/C=C/[C@H](C)C(C)C)CC[C@@H]12.Cl
- RLU/well [1]: 540000
- RLU/well [2]: 590000
- RLU/well [3]: 4.8e+07
- RLU/well [4]: 1.9e+06

Structure (SMILES): C=C1CC[C@H](OC(=O)NCCN(C)C)C/C1=C/C=C1\CCC[C@]2(C)[C@@H]([C@H](C)/C=C/[C@H](C)C(C)C)CC[C@@H]12.Cl
- RLU/well [1]: 2.6e+06
- RLU/well [2]: 800000
- RLU/well [3]: 3.9e+06
- RLU/well [4]: 270000

Structure (SMILES): C=C1CC[C@H](OC(=O)NCCN(C)C)C/C1=C/C=C1\CCC[C@]2(C)[C@@H]([C@H](C)CCCC(C)C)CC[C@@H]12.Cl
- RLU/well [1]: 290000
- RLU/well [2]: 220000
- RLU/well [3]: 1.1e+06
- RLU/well [4]: 120000

Structure (SMILES): C=C1CC[C@H](OC(=O)NCC[N+](C)(C)C)C/C1=C/C=C1\CCC[C@]2(C)[C@@H]([C@H](C)/C=C/[C@H](C)C(C)C)CC[C@@H]12.[I-]
- RLU/well [1]: 38000
- RLU/well [2]: 4000
- RLU/well [3]: 1.6e+06
- RLU/well [4]: 180000

Structure (SMILES): C=C1CC[C@H](OC(=O)NCC[N+](C)(C)C)C/C1=C/C=C1\CCC[C@]2(C)[C@@H]([C@H](C)CCCC(C)C)CC[C@@H]12.[I-]
- RLU/well [1]: 18000
- RLU/well [2]: 5300
- RLU/well [3]: 560000
- RLU/well [4]: 570000

Structure (SMILES): C=C1CC[C@H](OC(=O)NCCCCN)C/C1=C/C=C1\CCC[C@]2(C)[C@@H]([C@H](C)CCCC(C)C)CC[C@@H]12.Cl
- RLU/well [1]: 1.7e+06
- RLU/well [2]: 820000
- RLU/well [3]: 4.7e+07
- RLU/well [4]: 7.8e+06

Structure (SMILES): C=C1CC[C@H](OC(=O)NCCN(CCN)CCN)C/C1=C/C=C1\CCC[C@]2(C)[C@@H]([C@H](C)CCCC(C)C)CC[C@@H]12.Cl
- RLU/well [1]: 1.4e+06
- RLU/well [2]: 150000
- RLU/well [3]: 3.2e+07
- RLU/well [4]: 690000

Structure (SMILES): C=C1CC[C@H](OC(=O)NCCCCN)C/C1=C/C=C1\CCC[C@]2(C)[C@@H]([C@H](C)/C=C/[C@H](C)C(C)C)CC[C@@H]12.Cl
- RLU/well [1]: 930000
- RLU/well [2]: 610000
- RLU/well [3]: 6.3e+07
- RLU/well [4]: 2.1e+06
